The values that follow come from ChEMBL document CHEMBL1137939, “Manipulation of kinetic profiles in 2-aryl propionic acid cyclooxygenase inhibitors” (Bioorg Med Chem Lett, 2004).

In this assay the target is T1, Prostaglandin G/H synthase 1 (Ovis aries, UniProt P05979).
T1 sequence (P05979 whole entry): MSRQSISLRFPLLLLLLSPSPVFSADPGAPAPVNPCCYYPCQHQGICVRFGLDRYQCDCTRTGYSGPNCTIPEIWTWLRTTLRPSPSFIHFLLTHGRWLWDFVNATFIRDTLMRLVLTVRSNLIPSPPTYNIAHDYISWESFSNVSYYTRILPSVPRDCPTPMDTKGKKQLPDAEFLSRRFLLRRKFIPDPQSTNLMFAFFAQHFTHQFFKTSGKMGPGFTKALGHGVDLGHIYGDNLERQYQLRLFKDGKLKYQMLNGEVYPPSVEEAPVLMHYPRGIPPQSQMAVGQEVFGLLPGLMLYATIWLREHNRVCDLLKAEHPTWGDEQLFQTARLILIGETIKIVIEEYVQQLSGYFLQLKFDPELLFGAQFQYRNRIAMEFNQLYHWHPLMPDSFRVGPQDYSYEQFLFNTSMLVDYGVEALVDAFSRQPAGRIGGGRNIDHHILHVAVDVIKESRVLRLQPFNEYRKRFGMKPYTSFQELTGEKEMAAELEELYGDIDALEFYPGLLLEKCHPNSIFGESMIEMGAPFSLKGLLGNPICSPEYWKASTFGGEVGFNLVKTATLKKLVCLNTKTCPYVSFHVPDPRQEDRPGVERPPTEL
Put plainly: Reversible competitive inhibition of prostaglandin G/H synthase 1. Summed up:
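Ovine seminal vesicle COX-1, purified to >95% (Coomassie SDS-PAGE) and hematin-reconstituted. Coupled cyclooxygenase-peroxidase assay at 22 °C in 0.1 M Tris–HCl pH 8.0, read as TMPD oxidation after arachidonic acid start. Initial rates were taken because the enzyme auto-inactivates. Hydrogen-peroxide-initiated controls checked for peroxidase inhibition.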

`COC(=O)C(C)c1ccc(-c2ccccc2)c(F)c1` (stereo not given) had an IC50 of 210 µM.
The compound `CNC(=O)C(C)c1ccc(-c2ccccc2)cc1` (stereo not given) showed an IC50 of 19.5 µM.
The compound `CNC(=O)C(C)c1ccc(-c2ccccc2)c(F)c1` (stereo not given) registered an IC50 of 24 µM.
The result for `CC(C(N)=O)c1ccc(-c2ccccc2)cc1` (stereo not given) reads 64.5 µM; that for `CC(C)Cc1ccc(C(C)C(=O)O)cc1[N+](=O)[O-]` (stereo not given), 59 µM; that for `CC(C)Cc1ccc(C(C)C(=O)O)cc1Br` (stereo not given), 0.11 µM.
As to `CC(C(=O)N(C)C)c1ccc(-c2ccccc2)cc1` (stereo not given), the IC50 came to 4.8 µM.
The figure for `CC(C(=O)N(C)C)c1ccc(-c2ccccc2)c(F)c1` (stereo not given) is 215 µM; for `CC(C(N)=O)c1ccc(-c2ccccc2)c(F)c1` (stereo not given) it is 8.3 µM; for `COC(=O)C(C)c1ccc(-c2ccccc2)cc1` (stereo not given) it is 28.5 µM.
